How the values were obtained:
[1] = test system: P388; assay: Percentage change in median survival time of P388 (leukemia) inoculated female mice following 200 mg/kg p.o.; conditions: route oral
[2] = test system: P388; assay: Percentage change in median survival time of P388 (leukemia) inoculated female mice following 100 mg/kg p.o.; conditions: route oral
[3] = test system: Mus musculus; assay: Antitumor activity against P-388 Leukemia in female BDF1 mice expressed as percent T/C at dose 50 mg/kg; format: functional
Outline: (§1)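 P-388 leukemia, 10⁶ cells implanted ip in BDF₁ mice, five per group. Test agents dissolved or suspended in 0.3% CMC-Na and dosed orally once daily for 9 days, beginning 1 day after implantation. Activity expressed as treated/control ratio of median survival time.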

[4] = test system: P388; assay: Percentage change in median survival time of P388 (leukemia) inoculated female mice following 25 mg/kg p.o.; conditions: route oral
[5] = test system: Mus musculus; assay: Antitumor activity against P-388 Leukemia in female BDF1 mice expressed as percent T/C at dose 12.5 mg/kg; format: functional
Outline: as §1

[6] = test system: P388; assay: Percentage change in median survival time of P388 (leukemia) inoculated female mice following 30 mg/kg p.o.; conditions: route oral
[7] = test system: Mus musculus; assay: Antitumor activity against Meth A cells in female Balb/c mice expressed as percent T/C at dose 50 mg/kg
[8] = test system: Mus musculus; assay: Antitumor activity against MH 134 cells in female C3H mice expressed as percent T/C at dose 100 mg/kg
[9] = test system: Mus musculus; assay: Antitumor activity against L-1210 in female BDF1 mice expressed as percent T/C at dose 200 mg/kg; format: functional
Outline: (§2)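 L-1210 leukemia, 10⁶ cells implanted ip into BDF₁ mice (five females per group, 17–23 g). Compound dissolved or suspended in 0.3% CMC-Na, given orally once daily for 5 days starting 1 day after implantation. Activity taken as the ratio of median survival time, treated vs control.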

[10] = test system: Mus musculus; assay: Antitumor activity against Meth A cells in female Balb/c mice expressed as percent T/C at dose 100 mg/kg
[11] = test system: Mus musculus; assay: Antitumor activity against L-1210 in female BDF1 mice expressed as percent T/C at dose 300 mg/kg; format: functional
Outline: as §2

[12] = test system: Mus musculus; assay: Antitumor activity against MH 134 cells in female C3H mice expressed as percent T/C at dose 200 mg/kg
[13] = test system: Mus musculus; assay: Antitumor activity against L-1210 in female BDF1 mice expressed as percent T/C at dose 100 mg/kg; format: functional
Outline: as §2

[14] = test system: Mus musculus; assay: Antitumor activity against Meth A cells in female Balb/c mice expressed as percent T/C at dose 200 mg/kg
[15] = test system: Mus musculus; assay: Antitumor activity against MH 134 cells in female C3H mice expressed as percent T/C at dose 50 mg/kg
[16] = test system: Mus musculus; assay: Antitumor activity against L-1210 in female BDF1 mice expressed as percent T/C at dose 50 mg/kg; format: functional
Outline: as §2

[17] = test system: Mus musculus; assay: Antitumor activity against L-1210 cells in female BDF1 mice expressed as percent T/C at dose 200 mg/kg; format: functional
Outline: as §2

[18] = test system: Mus musculus; assay: Antitumor activity against L-1210 cells in female BDF1 mice expressed as percent T/C at dose 100 mg/kg; format: functional
Outline: as §2

[19] = test system: Mus musculus; assay: Antitumor activity against MH 134 cells in female C3H mice expressed as percent T/C at dose 100 mg/kg; remark: listed apart in the source
[20] = test system: Mus musculus; assay: Antitumor activity against MH 134 cells in female C3H mice expressed as percent T/C at dose 200 mg/kg; remark: listed apart in the source
[21] = test system: Mus musculus; assay: Antitumor activity against MH 134 cells in female C3H mice expressed as percent T/C at dose 50 mg/kg; remark: listed apart in the source
[22] = test system: Mus musculus; assay: Antitumor activity against L-1210 cells in female BDF1 mice expressed as percent T/C at dose 50 mg/kg; format: functional
Outline: as §2

[23] = test system: Mus musculus; assay: Antitumor activity against L-1210 cells in female BDF1 mice expressed as percent T/C at dose 300 mg/kg; format: functional
Outline: as §2

Compound | T/C [1] | T/C [2] | T/C [3] | T/C [4] | further results
CCOC(=O)n1cc(F)c(=O)n(C(=O)c2ccccc2)c1=O | 83% | 123% | 116% | 103% | 
O=C(Oc1ccccc1)n1c(=O)[nH]cc(F)c1=O |  | 83% | 101% | 112% | T/C [5]: 97%
O=C(Oc1ccccc1)n1cc(F)c(=O)n(C(=O)c2ccccc2)c1=O | 107% | 119% | 112% | 99% | 
CC(=O)n1cc(F)c(=O)n(C(C)=O)c1=O |  | 86% | 103% | 112% | T/C [5]: 103%
Cc1ccccc1C(=O)n1c(=O)c(F)cn(C(=O)OCc2ccccc2)c1=O | 110% | 125% | 108% |  | 
CC(=O)n1cc(F)c(=O)n(C(=O)c2ccccc2)c1=O | 99% | 144% | 116% | 108% | 
CCOC(=O)n1cc(F)c(=O)n(C(=O)CC)c1=O | 52% | 82% | 112% | 105% | 
CCC(=O)n1cc(F)c(=O)n(C(=O)c2ccccc2)c1=O | 90% | 130% | 119% | 110% | 
Cc1ccccc1C(=O)n1c(=O)c(F)cn(C(=O)C(C)C)c1=O | 169% | 116% | 112% | 110% | 
CC(=O)n1cc(F)c(=O)n(C(=O)OCc2ccccc2)c1=O | 112% | 116% | 105% |  | 
CCOC(=O)n1cc(F)c(=O)n(C(=O)c2ccccc2C)c1=O | 164% | 127% | 125% | 112% | 
O=C(OCc1ccccc1)n1c(=O)[nH]cc(F)c1=O | 96% | 110% | 101% |  | 
Cc1ccccc1C(=O)n1c(=O)[nH]cc(F)c1=O |  | 103% | 127% |  | T/C [6]: 124%
CC(=O)n1c(=O)c(F)cn(C(=O)c2ccccc2C)c1=O |  | 108% | 114% | 97% | T/C [5]: 111%
Cc1ccccc1C(=O)n1c(=O)c(F)cn(C(=O)Oc2ccccc2)c1=O | 135% | 129% | 106% | 100% | 
CCC(=O)n1cc(F)c(=O)n(C(=O)c2ccccc2C)c1=O | 138% | 136% | 112% | 103% | 
O=c1[nH]c(=O)n(C2CCCO2)cc1F (stereo unspecified) [TEGAFUR] | 106% | 136% | 104% | 115% | T/C [7]: 82%; T/C [8]: 58%; T/C [9]: 143%; T/C [10]: 53%; T/C [11]: 102%; T/C [12]: 57%; T/C [13]: 124%; T/C [14]: 19%; T/C [15]: 70%; T/C [16]: 110%; T/C [5]: 111%
Cc1ccccc1C(=O)n1c(=O)c(F)cn(C(=O)O[C@H]2CCC3(C)C(=CCC4[C@@H]3CCC3(C)[C@@H](C(C)CCCC(C)C)CC[C@@H]43)C2)c1=O (stereo partly specified) | 112% | 100% | 98% |  | 
CC(=O)n1cc(F)c(=O)n(C(=O)c2ccccc2C)c1=O | 121% | 151% | 111% | 121% | T/C [7]: 71%; T/C [17]: 136%; T/C [18]: 128%; T/C [10]: 58%; T/C [19]: 43%; T/C [20]: 25%; T/C [14]: 32%; T/C [21]: 61%; T/C [22]: 110%; T/C [23]: 167%
COC(=O)n1cc(F)c(=O)n(C(=O)c2ccccc2C)c1=O | 142% | 138% | 112% | 101% | 
O=c1[nH]cc(F)c(=O)[nH]1 [FLUOROURACIL] |  |  | 76% | 135% | T/C [5]: 127%
CCCCCCOC(=O)n1cc(F)c(=O)n(C(=O)c2ccccc2C)c1=O | 147% | 96% | 106% | 100% | 
CCOC(=O)n1cc(F)c(=O)n(C(C)=O)c1=O |  | 59% | 115% | 103% | T/C [5]: 94%
CCCCCCC(=O)n1c(=O)c(F)cn(C(=O)OCC)c1=O | 74% | 118% | 119% | 110% | 
